Assay results reported in ChEMBL document CHEMBL4613269, “2-((4-Arylpiperazin-1-yl)methyl)benzonitrile Derivatives as Orally Available Inhibitors of Hepatitis C Virus with a Novel Mechanism of Action” (J Med Chem, 2020).
Activity calls are given as the source filed them. No cut-off for these calls is given here.

What was measured:
[1] = Selectivity index, ratio of CC50 for cytotoxicity in human Huh7.5 cells assessed as reduction in cell viability incubated for 96 hrs by MTT assay to EC50 antiviral activity against HCV J6/JFH/JC1 infected in human Huh7.5 cells assessed as reduction in viral RNA levels incubated for 72 hrs by qRT-PCR analysis; format: toxicity, cell-based; settings: read-out: Ratio CC50/EC50
Procedure, shortened: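 Selectivity index = CC50/EC50. CC50: Huh7.5 cells seeded at 3×10^4/cm², medium with compound added at 24 h, MTT read at 96 h. EC50: HCVcc-infected Huh7.5 cells treated for 72 h, HCV RNA by qRT-PCR normalised to GAPDH. Serial 1:5 dilutions in eight steps, Reed & Muench calculation, means ± SD of three independent experiments.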

[2] = tested on: Hepatitis C virus; assay: Antiviral activity against HCV GS4.3 infected in human Huh7.5 cells assessed as reduction in viral NS3 protein levels at 0.1 to 5 uM incubated for 14 days by Western blot assay; format: functional, organism-based; settings: Hepacivirus hominis
[3] = tested on: Hepatitis C virus; assay: Antiviral activity against HCV GS4.3 infected in human Huh7.5 cells assessed as […] at 0.008 to 1 uM pre-incubated with drug for 2 hrs before viral infection and measured after 72 hrs by Western blot assay; format: functional, organism-based; settings: Hepacivirus hominis
[4] = tested on: Hepatitis C virus; assay: Antiviral activity against HCV GS4.3 infected in human Huh7.5 cells assessed as […] at 0.008 to 1 uM incubated with drug for 2 hrs after viral infection and measured after 72 hrs by Western blot assay; format: functional, organism-based; settings: Hepacivirus hominis
[5] = tested on: Hepatitis C virus; assay: Induction of HCV GS4.3 viral particles inactivation infected in human Huh7.5 cells assessed as reduction in viral protein levels at 1 uM pre-incubated with virus for 2 hrs before viral infection and measured after 72 hrs by Western blot assay; format: functional, organism-based; settings: Hepacivirus hominis
Procedure, shortened: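 Huh7.5 cells inoculated with HCV stock pre-treated 2 h with 1.0 μM compound, then diluted 20-fold (final 0.05 μM). Control stocks were treated with 0.05 μM or 1.0 μM. Intracellular proteins were extracted and analysed by western blot at 72 h, with HCV Core/actin ratio normalized to control.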

[6] = tested on: Hepatitis C virus; assay: Antiviral activity against HCV with glycoprotein E1 F291V mutant infected in human Huh7.5 cells assessed as reduction in viral RNA levels incubated for 72 hrs by qRT-PCR analysis; format: functional, organism-based, Hepacivirus hominis
Procedure, shortened: (§1)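 Huh7.5 cells seeded at 3×10^4/cm², infected 24 h later with wild-type or mutant HCV stock while compound or solvent was added at the same time. Intracellular HCV RNA measured by qRT-PCR at 72 h, normalised to GAPDH, 2^-ΔCT method. EC50 by Reed & Muench from eight-step 1:5 serial dilutions, triplicate wells.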

[7] = tested on: Coxsackievirus B3; assay: Antiviral activity against Coxsackievirus B3 infected in Vero cells assessed as reduction in virus-induced cytopathic effect incubated for 48 hrs by Reed-Muench method; format: functional, organism-based; settings: Enterovirus B
[8] = Cytotoxicity in African green monkey Vero cells assessed as reduction in cell viability; format: cell-based; settings: chlorocebus sabaeus
[9] = tested on: Hepatitis C virus; assay: Antiviral activity against wild type HCV by qRT-PCR analysis based by Reed-Muench method; format: functional, organism-based, Hepacivirus hominis
Procedure, shortened: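 Huh7.5 cells seeded 24 h, then infected with wild-type (or mutant) HCV with compound added at the same time. Incubated 72 h. Intracellular HCV RNA measured by qRT-PCR, 2^-ΔCt method, normalized to GAPDH. Eight-step 1:5 serial dilutions in triplicate; EC50 by Reed & Muench; three independent experiments.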

[10] = tested on: Hepatitis C virus; assay: Antiviral activity against HCV expressing NS5B S282T mutant by qRT-PCR analysis based by Reed-Muench method; format: functional, organism-based, Hepacivirus hominis; procedure, shortened: as §1
[11] = tested on: Hepatitis C virus; assay: Synergistic antiviral activity against HCV infected in human Huh7.5 cells assessed as reduction in HCV core protein level by measuring (q) value at 0.1 uM in presence of 0.016 nM daclatasvir incubated for 72 hrs by Western blot assay based Webb method relative to control; format: functional, Hepacivirus hominis
Procedure, shortened: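 Huh7.5 cells in 6-well plates were infected with HCV in the presence of 0.1 μM test compound combined with simeprevir 0.025 μM, sofosbuvir 0.1 μM or daclatasvir 0.016 nM. Western blot at 72 h gave HCV core protein relative to actin, normalized to control. q calculated by Webb's method (q<1 antagonism, =1 addition, >1 synergy); over 3 independent experiments.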

[12] = Toxicity in Kunming mouse assessed as effect on blood urea nitrogen level at 250 to 1000 mg/kg dosed via single oral gavage and measured on day 7 post treatment; format: organism-based; settings: in vivo
Procedure, shortened: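 Kunming mice, 4 groups of n = 6 (3 male, 3 female). Fasted from 12 h before to 1 h after dosing. Single oral gavage of 250, 500 or 1000 mg/kg suspended in 0.5% CMC-Na, or vehicle alone. Followed for 7 days: survival, body weight before and at day 7. Day-7 blood taken for AST, ALT, urea nitrogen and creatinine.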

[13] = Cmax in Sprague-Dawley rat at 5 mg/kg, iv measured after 0.08 to 72 hrs post dose by LC-MS/MS analysis; format: ADME, organism-based; set-up: dose 5 mg/kg, route intravenous; settings: in vivo
Procedure, shortened: (§2)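 Single dose to fasted (12 h) animals: oral gavage 15 mg/kg as suspension in 0.5% CMC-Na, or iv 5 mg/kg dissolved in citric acid buffer pH 5.0 with 2.5% DMSO. Jugular vein blood on heparin at 0.08 (iv only) to 72 h. Plasma assayed by LC-MS/MS; parameters from noncompartmental analysis.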

[14] = AUC (0 to 72 hrs) in Sprague-Dawley rat at 15 mg/kg, po measured after 0.08 to 72 hrs post dose by LC-MS/MS analysis; format: ADME, organism-based; set-up: dose 15 mg/kg, time < 72 hr, route oral; settings: in vivo; procedure, shortened: as §2
[15] = Clearance in Sprague-Dawley rat at 15 mg/kg, po measured after 0.08 to 72 hrs post dose by LC-MS/MS analysis; format: ADME, organism-based; settings: in vivo; procedure, shortened: as §2
[16] = Oral bioavailability in Sprague-Dawley rat at 5 mg/kg measured after 0.08 to 72 hrs after dose by LC-MS/MS analysis; format: ADME, organism-based; settings: in vivo
[17] = Half life in beagle dog at 5 mg/kg, iv measured after 0.08 to 72 hrs post dose by LC-MS/MS analysis; format: ADME, organism-based, Canis lupus familiaris; settings: in vivo
[18] = Apparent Volume of distribution in beagle dog at 5 mg/kg, iv measured after 0.08 to 72 hrs post dose by LC-MS/MS analysis; format: ADME, organism-based, Canis lupus familiaris; settings: in vivo, read-out: Vz; procedure, shortened: as §2
[19] = Drug level in beagle dog at 5 mg/kg, iv measured after 24 hrs post dose by LC-MS/MS analysis; format: ADME, organism-based, Canis lupus familiaris; settings: in vivo, read-out: Drug uptake; procedure, shortened: as §2
[20] = Half life in beagle dog at 15 mg/kg, po measured after 0.08 to 72 hrs post dose by LC-MS/MS analysis; format: ADME, organism-based, Canis lupus familiaris; settings: in vivo; procedure, shortened: as §2
[21] = Tmax in beagle dog at 15 mg/kg, po measured after 0.08 to 72 hrs post dose by LC-MS/MS analysis; format: ADME, organism-based, Canis lupus familiaris; settings: in vivo
[22] = Cmax in beagle dog at 15 mg/kg, po measured after 0.08 to 72 hrs post dose by LC-MS/MS analysis; format: ADME, organism-based, Canis lupus familiaris; set-up: dose 15 mg/kg, route oral; settings: in vivo; procedure, shortened: as §2
[23] = Apparent Volume of distribution in beagle dog at 15 mg/kg, po measured after 0.08 to 72 hrs post dose by LC-MS/MS analysis; format: ADME, organism-based, Canis lupus familiaris; settings: in vivo; procedure, shortened: as §2
[24] = Clearance in beagle dog at 15 mg/kg, po measured after 0.08 to 72 hrs post dose by LC-MS/MS analysis; format: ADME, organism-based, Canis lupus familiaris; settings: in vivo; procedure, shortened: as §2

For `CN(C)CCN(C)c1ccc(C#N)c(CN2CCN(c3ccc(Cl)cc3)CC2)c1`, the selectivity ratio [1] was 671, the Activity [2] was “inactive” and the Activity [3] was “inactive”. For the same compound, the Activity [4] was “Active”, the Activity [5] was “inactive” and the EC50 [6] was 120 nM. For the same compound, the EC50 [7] was 7410 nM, the CC50 [8] was 22200 nM and the EC50 [9] was 3 nM. The EC50 [10] was 4.4 nM, the Ratio [11] was 1.27 and the Activity [12] was “Non-Toxic”. For the same compound, the Cmax [13] was 617 ng/mL, the AUC(0-t) at 72 h [14] was 9590 ng·h/mL and the CL/F [15] was 37.4 mL/min/kg. For the same compound, the bioavailability [16] was 39%, the half-life [17] was 7.28 h and the Vd [18] was 49.2 L/kg. It also gave a concentration at 24 h [19] of 6.16 ng/mL, a half-life [20] of 12.7 h and a Tmax [21] of 3 h. For the same compound, the Cmax [22] was 94.5 ng/mL, the Vz [23] was 238.11697 L/kg and the CL/F [24] was 200 mL/min/kg.
